Measurements reported in ChEMBL document CHEMBL4229410, “Facile construction of fused benzimidazole-isoquinolinones that induce cell-cycle arrest and apoptosis in colorectal cancer cells” (Bioorg Med Chem, 2018).

What was measured:
[1] = tested on: HT-29; assay: Growth inhibition of human HT-29 cells by MTT assay; type: functional
Summary of the method: (§1)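 MTT viability assay: 3×10³ cells/well were pre-incubated for 24 h, then exposed to 0, 12.5, 25, 50, 100 or 200 μM for 12, 24, 48 or 72 h. MTT was added at 0.5 mg/mL final for 4 h, formazan dissolved in DMSO, and absorbance read at 570 nm. GI₅₀ was taken from growth-inhibition curves; mean ± SD of three independent experiments, each in sextuplicate.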

[2] = tested on: SW-620; assay: Growth inhibition of human SW620 cells by MTT assay; type: functional; summary of the method: as §1

Row | SMILES | GI50 [1] | GI50 [2]
1 | CC(C)CN(C(=O)c1ccccc1C(=O)O)c1c2ccccc2c(=O)n2c1[nH]c1ccccc12 | 59.8 µM | 52.7 µM
2 | O=C(c1ccco1)N(c1ccccc1Br)c1c2ccccc2c(=O)n2c1[nH]c1ccccc12 | 43.7 to 100 µM | 46 to 100 µM
3 | CC(=O)N(c1ccccc1Br)c1c2ccccc2c(=O)n2c1[nH]c1ccccc12 | 57.2 to 100 µM | 46.9 to 100 µM
4 | O=C(c1ccccc1)N(c1ccccc1)c1c2ccccc2c(=O)n2c1[nH]c1ccccc12 | > 100 µM | > 100 µM
5 | O=C(c1cccs1)N(c1c2ccccc2c(=O)n2c1[nH]c1ccccc12)C1CC1 | 51.3 µM | 47.6 µM
6 | CC(C)CN(C(=O)c1ccco1)c1c2ccccc2c(=O)n2c1[nH]c1ccccc12 | 52.8 µM | 53.5 µM

Further lines, results first:

Row | GI50 [1] | GI50 [2] | SMILES
7 | 74.3 µM | 69.7 µM | O=C(c1ccccc1)N(Cc1ccccc1)c1c2ccccc2c(=O)n2c1[nH]c1ccccc12
8 | > 100 µM | > 100 µM | O=C(Nc1c2ccccc2c(=O)n2c1[nH]c1ccccc12)c1ccccc1
9 | 61.3 µM | 57.9 µM | O=C(c1cccnc1)N(c1ccccc1Br)c1c2ccccc2c(=O)n2c1[nH]c1ccccc12
10 | 49.5 µM | 44.1 µM | CC(C)CN(C(=O)c1cccs1)c1c2ccccc2c(=O)n2c1[nH]c1ccccc12
11 | 52.3 µM | 48.9 µM | O=C(c1ccncc1)N(CCc1ccccc1)c1c2ccccc2c(=O)n2c1[nH]c1ccccc12
